PubChem BioAssay AID504383 (The Scripps Research Institute Molecular Screening Center, 2011)
Screen size: about 2,500 compounds; about 1,200 (48%) were called active. The set was probably picked from earlier hits. The list shows a part of the results. Unmarked numbers belong to inactive results.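 How the source made its calls: active means mean activation above the low control average plus 3 SD, as set in the primary screen (cut at about 12% in these data); inactive means the rest.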

Target: Troponin I, cardiac muscle (Homo sapiens) + Troponin T, cardiac muscle (Homo sapiens) + Troponin C, slow skeletal and cardiac muscles (Homo sapiens) (UniProt P19429+P45379+P63316)
Experiment: calcium sensitizers of cardiac thin filaments – biochemical, IANBD-TnC fluorescence, triplicate, confirmation (AID 504383);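 further: 0% = DMSO at 0.472 mM calcium and 100% = DMSO at 2.9 mM calcium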
Details: IANBD-labeled cardiac RTF, Ca2+ sensitivity fluorescence; at 7.2 µM; stronger effect = higher value; scaled from EC20 to saturating calcium; tested at EC20 calcium, 0.472 mM
Outline: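 System: Labelled thin filament complex | Technique: Filament fluorescence intensity | Benchmarks: Low control EC20 calcium, high control EC100 calcium | Timing: 15 min at 25 °C | Compound dosing: One dose, 7.2 µM nominal | Probe or stimulus: Ca2+ 0.472 mM, EC20 level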

SMILES | activation
COc1cc(/C=C2/SC(=S)N(CCC(=O)Nc3ccccc3)C2=O)cc(OC)c1OC | 1.16%
COc1ccc(C)cc1NC(=O)CC1COc2ccccc2O1 (stereo not drawn) | 8.38%
Cc1ccc(N2C(=O)[C@@H]3[C@H](C2=O)C2CCCN2[C@@H]3C(=O)c2ccccc2)cc1 (stereo partly drawn) | 290% (active)
Cn1ncc(N=Cc2c(O)ccc3ccccc23)c1C(=O)Nc1cccc(Cl)c1 | 8.95%
O=C(COC(=O)/C=C/c1ccc(Cl)cc1)NCCN1C(=O)CSC1=O | 4.03%
Cc1ccc(/C=C2\CCC3=C2OC(N)=C(C#N)C3c2ccc(C)cc2)cc1 (stereo not drawn) | 11%
COCCN1C(=O)/C(=C/c2ccc(N3CCCC3)cc2C)SC1=S | 0.91%
COc1cc(/C=C(\C#N)c2nc3ccccc3s2)ccc1OCC(=O)Nc1ccccc1 | 92.9% (active)
Cc1c2ccccc2nc2c(F)c(N(C)C)c(F)c(F)c12 | 19.2% (active)
CN1C(=O)/C(=C\c2ccc(N(C)C)cc2)OC1=S | 223% (active)
O=C1/C(=C/C=C/c2ccccc2)Oc2c1ccc(O)c2CN1CCN(CCO)CC1 | 126% (active)
O=C1CCc2cc(S(=O)(=O)NC3CCCCC3)ccc2N1 | 12.4% (active)
COc1ccc(C2=NS(=O)(=O)N(C)C(C(=O)NC3CCCC3)=C2)cc1 | -1.79%
Cc1nnc(N/N=C/c2ccc(O)c([N+](=O)[O-])c2)[nH]c1=O | 35.2% (active)
O=C(Nc1ccc(C(=O)N2CCOCC2)cc1)Nc1cccc(Cl)c1 | 47.5% (active)
Nc1ccc2c3c(cccc13)CC2 | 6.56%
COc1ccc(Cl)cc1-c1nc(SCC(=O)NC(C)C)n[nH]1 | 8.01%
CN(C)c1ccc(/C=C/C(=O)c2ccccc2O)cc1 | 6.07%
O=C(O)C(c1ccccc1)N1C(=O)/C(=C\c2ccc(-c3ccc(Br)cc3)o2)SC1=S (stereo not drawn) | 186% (active)
NS(=O)(=O)c1ccc(NC(=O)COc2ccc(C(=O)c3ccc(F)cc3)cc2)cc1 | 1350% (active)
Nc1ccc(CCNc2ncnc3c2ncn3[C@@H]2O[C@H](CO)[C@@H](O)[C@H]2O)cc1 | 7.47%
Cc1ccc(C)c(OCCN2C(=O)NC3(CCc4ccccc4C3)C2=O)c1 (stereo not drawn) | 2.13%
CC1=NN(C(=O)c2ccc(Cn3ccc([N+](=O)[O-])n3)cc2)C(O)(C(F)(F)F)C1 (stereo not drawn) | 18.8% (active)
O=C1c2ccccc2C(=O)N1CC1=NCCc2ccccc21 | 11.2%
Cc1c(C)[n+](=O)c(-c2ccc(Br)cc2)c(C)n1[O-] | 1060% (active)

SMILES | activation
O=C(CN1CCN(c2ccccc2F)CC1)NCc1ccc(Cl)cc1 | 13% (active)
COc1ccc(N(CC(=O)Nc2ccccc2C(=O)NCC(C)C)S(C)(=O)=O)cc1 | 4.96%
CSCCC(NC(=O)c1ccc(Cl)cc1)C(=O)OCC(=O)c1ccc[nH]1 (stereo not drawn) | 9.46%
CN1C2CCC1/C(=C/c1cccn1C)C(=O)/C2=C\c1cccn1C | 9.37%
CN(C)/C=C1\C=C2C(=O)c3ccccc3N2C1=O | 87.3% (active)
Cc1cc(S(=O)(=O)N2CCCC(C(=O)Nc3ccc(C(=O)O)cc3)C2)ccc1Cl (stereo not drawn) | 41.5% (active)
C[C@H]1CN([C@@H](C)CO)C(=O)c2cccc(NC(=O)c3nc4ccccc4s3)c2O[C@H]1CN(C)C(=O)Nc1ccc(F)cc1 | 12.9% (active)
COC(=O)c1[nH]c2ccc(C)cc2c1NC(=O)C(C)N1CCN(C2CCCCC2)CC1 (stereo not drawn) | 10.5%
CC(C)(C)NC(=O)CSc1nnc(-c2ccccn2)n1-c1ccccc1 | 6.6%
Nc1c(S(=O)(=O)c2ccccc2)c2nc3ccccc3nc2n1/N=C/c1ccco1 | 4.69%
CCC(CO)[n+]1c(C)cc(/C=C2\Sc3ccccc3N2Cc2ccccc2)cc1C (stereo not drawn) | 3.94%
COCCN1C(=O)/C(=C/c2ccc(N3CCCC3)cc2)SC1=S | 15.2% (active)
C#CCOCCOCCOCCNc1nc(N2CCN(C(=O)CCCCCCCCCCNC(=O)[C@@H](CCSC)n3cc(CCO)nn3)CC2)nc(N2CCN(C(=O)CCCCCCCCCCNC(=O)[C@H](CCSC)n3cc(CCO)nn3)CC2)n1 | 3.03%
S=C1NC2=C(CCCC2=C2SCCCS2)C(c2ccccc2)N1 (stereo not drawn) | 23.6% (active)
CC(C)CC[C@@H](O)[C@](C)(O)C1CC[C@@]2(O)C3=CC(=O)[C@@H]4C[C@@H](O)[C@@H](O)C[C@]4(C)C3CC[C@]12C (stereo partly drawn) | 279% (active)
Cc1occc1C(=O)N=Nc1c(O)n(C)c2ccccc12 | 15.2% (active)
Brc1ccc(C2=CC(c3ccco3)n3ncnc3N2)cc1 (stereo not drawn) | 7.55%
O=c1c(/C=N/Nc2ccccc2)c(Sc2nnnn2-c2ccccc2)nc2ccccn12 | 2.36%
Cc1[nH]c(=O)c(C#N)c(C)c1Cl | 9.65%
CCN(CC)CCCNc1ccc2ncn3c4ccc(O)cc4c(=O)c1c23 | -1.43%
COc1cccc2c1C(=O)c1c(O)c3c(c(O)c1C2=O)CC(O)(C(C)=O)CC3OC1CC(N(C)C)C(O)C(C)O1 (stereo not drawn) | 6.16%
Fc1ccc(CNC(=S)NCc2ccc(F)cc2)cc1 | 54.8% (active)
O=[n+]1c2c(n([O-])c3cc(F)c(N4CCCC4)cc31)CCCC2 | 259% (active)
CCCN1C(=O)/C(=C/c2ccc(N3CCOCC3)cc2)NC1=S | 217% (active)
CCn1cc(Cl)c(C(=O)NNC(=O)CCn2cc([N+](=O)[O-])cn2)n1 | 23.9% (active)

SMILES | activation
Cc1cc(NC(=O)/C(C#N)=C\c2ccc(-c3ccc(SC(F)F)cc3)o2)n(-c2ccccc2)n1 | 359% (active)
N#C/C(=C\c1ccc(N2CCOCC2)o1)C(=O)N1CCOCC1 | 6.09%
Cc1ccc(NC(=O)Cn2ccnc2)cc1C | 6.24%
CC(C)(C)NC(=O)[C@@H]1CN(Cc2cccnc2)CCN1C[C@@H](O)C[C@@H](Cc1ccccc1)C(=O)N[C@H]1c2ccccc2C[C@H]1O | 158% (active)
Oc1[nH]c2ccc(Br)cc2c1N=Nc1ccc(F)cc1 | 22.7% (active)
CCOc1ccc(NC(=O)C2CCN(S(=O)(=O)c3cccnc3)CC2)cc1 | 0.88%
Cc1cc(C(=O)O)ccc1-c1ccc(/C=C2\SC(=O)N(CC(=O)Nc3ccc4c(c3)OCO4)C2=O)o1 | 11.4%
O=C(CCC1CCCN(C(=O)C2=CCCC2)C1)N1CCN(c2ccccn2)CC1 (stereo not drawn) | 4.61%
COc1ccc(C2C(C(C)=O)=C(C)N=c3s/c(=C\c4cc(C)n(C)c4C)c(=O)n32)c(OC)c1 (stereo not drawn) | 15% (active)
O=C(O)c1ncc(-c2ccccc2)cn1 | 128% (active)
CCCCCCn1c(=O)[nH]c2nc3cc(N)c(C)cc3nc2c1=O | 158% (active)
Clc1ccccc1/C=N/NC1=Nc2cccc3cccc1c23 | 5.59%
Cc1ccccc1C(=O)NC(=S)NC1CC1 | 0.94%
CC(C)=CCC/C(C)=C/Cc1c(O)ccc(C(=O)/C=C/c2ccc(O)cc2)c1O | 563% (active)
CCCOc1ccc(N)cc1N | 10.4%
C/C(=N/NC(=O)CNC(=O)Cc1ccccc1)c1ccco1 | 5.62%
Cn1ncc(Cl)c1C(=O)Nc1cccc(Cl)c1 | 5.51%
C=CCNc1nnc(SCC(=O)N2CCCCC2)c2ccccc12 | 15.7% (active)
O=C(O)c1cc(Cl)ccc1-c1ccc(/C=C/c2cc(C(F)(F)F)[nH]c(=O)n2)o1 | 56.3% (active)
O=C(Nc1ccccc1)NC1CS(=O)(=O)CC1O (stereo not drawn) | 149% (active)
CC1=CC=CN2CC(O)CN=C12 (stereo not drawn) | 25.4% (active)
CCN(CC)S(=O)(=O)c1ccc2[nH]c(=O)[nH]c2c1 | 15.6% (active)
COc1cccc(CNC(=O)CN(C)S(=O)(=O)c2cnc[nH]2)c1 | 151% (active)
CCOc1ccc(N(C(=O)CNC(=O)c2ccco2)C(C(=O)NC2CCCC2)c2ccncc2)cc1 (stereo not drawn) | 9.24%
COc1ccc(NC(=O)CC2C(=O)N(Cc3ccco3)C(=S)N2C(C)C)cc1 (stereo not drawn) | 41.6% (active)

SMILES | activation
CC(=O)c1ccc2noc(-c3ccc(C)cc3)c2c1 | 6.52%
CCCCCCc1cc2cc(-c3nnc(-c4ccccc4)o3)c(=O)oc2cc1O | 4.49%
CCCn1c(N2CCN(CC(=O)c3c[nH]c4ccccc34)CC2)nc2c1c(=O)[nH]c(=O)n2C | 8.31%
CS(=O)(=O)Nc1nc2n(n1)C(c1ccccc1)C=C(c1ccc(Br)cc1)N2 (stereo not drawn) | 35.8% (active)
COc1ccc2[nH]c3c(c2c1)CCNC3c1ccc([N+](=O)[O-])o1 (stereo not drawn) | 2.79%
N#CC12COC3(CCCCC3C1(C#N)C#N)OC2=N (stereo not drawn) | 2.01%
COc1ccc2noc3c2c1C(=O)c1ccccc1-3 | 3.9%
CCC1(O)C(=O)OCc2c1cc1n(c2=O)Cc2cc3cc(O)ccc3nc2-1 (stereo not drawn) | 16.1% (active)
CCC(c1nnnn1C1CCCCC1)N1CCN(C(=O)c2ccco2)CC1 (stereo not drawn) | 23.4% (active)
O=C(O)CN1C(=O)/C(=C/c2ccc(SCc3ccccc3)o2)SC1=S | 39.7% (active)
O=[N+]([O-])c1cc(-c2nc(-c3ccncc3)no2)ccc1Cl | 7.62%
CCOc1ccc(C2OC34CCCCC3C(C#N)(C#N)C2(C#N)C(=N)O4)cc1OC (stereo not drawn) | 7.44%
COc1cc(/C=C(\C#N)c2nc3ccccc3[nH]2)ccc1O | 6.21%
O=C(CSc1nc2ccccc2s1)c1cc2ccccc2o1 | 14.8% (active)
CN(/N=C/c1ccc(N(C)C)cc1)C1=NS(=O)(=O)c2ccccc21 | 32.9% (active)
O=C(CSc1ccc(-c2cccs2)nn1)N1CCCCC1 | 0.96%
CC(=O)Nc1cc(C(=O)NCc2ccco2)ccc1Sc1ccc(F)cc1 | 69.2% (active)
CCN(CC)C(=O)C(=O)c1c(-c2ccccc2)[nH]c2ccccc12 | 20.5% (active)
N#CC1=C(N)SC(N)=C(C#N)C1CCc1ccccc1 | 0.43%
COc1ccc(-c2cc3ncc(-c4ccccc4)c(N)n3n2)cc1 | 15.2% (active)
O=C(O)CSc1nc2ccccc2nc1Cc1ccccc1F | 413% (active)
O=C(c1ccc(=O)[nH]c1)N(Cc1ccco1)C1(C(=O)NC2CCCCC2)CCCCC1 | 8.99%
CC(O)c1cccc(N=Cc2ccc3ccccc3c2O)c1 (stereo not drawn) | 13.9% (active)
